According to ChEMBL document CHEMBL4251703, “Linker Variation and Structure-Activity Relationship Analyses of Carboxylic Acid-based Small Molecule STAT3 Inhibitors” (ACS Med Chem Lett, 2018):
Values after ≈ are worked out from the molar mass of the structure shown. Active and inactive are the calls of the source. The calls are words filed in the database; no cut-off is given here.

Legend:
[1] = target: Signal transducer and activator of transcription 3 (Mus musculus, UniProt P42227); experiment: (§1) Inhibition of STAT3 DNA binding activity in mouse NIH/3T3 nuclear extract preincubated for 30 mins followed by [32P]hSIE addition measured after 30 mins by electrophoretic mobility shift assay
Sequence of Signal transducer and activator of transcription 3 (P42227 whole entry): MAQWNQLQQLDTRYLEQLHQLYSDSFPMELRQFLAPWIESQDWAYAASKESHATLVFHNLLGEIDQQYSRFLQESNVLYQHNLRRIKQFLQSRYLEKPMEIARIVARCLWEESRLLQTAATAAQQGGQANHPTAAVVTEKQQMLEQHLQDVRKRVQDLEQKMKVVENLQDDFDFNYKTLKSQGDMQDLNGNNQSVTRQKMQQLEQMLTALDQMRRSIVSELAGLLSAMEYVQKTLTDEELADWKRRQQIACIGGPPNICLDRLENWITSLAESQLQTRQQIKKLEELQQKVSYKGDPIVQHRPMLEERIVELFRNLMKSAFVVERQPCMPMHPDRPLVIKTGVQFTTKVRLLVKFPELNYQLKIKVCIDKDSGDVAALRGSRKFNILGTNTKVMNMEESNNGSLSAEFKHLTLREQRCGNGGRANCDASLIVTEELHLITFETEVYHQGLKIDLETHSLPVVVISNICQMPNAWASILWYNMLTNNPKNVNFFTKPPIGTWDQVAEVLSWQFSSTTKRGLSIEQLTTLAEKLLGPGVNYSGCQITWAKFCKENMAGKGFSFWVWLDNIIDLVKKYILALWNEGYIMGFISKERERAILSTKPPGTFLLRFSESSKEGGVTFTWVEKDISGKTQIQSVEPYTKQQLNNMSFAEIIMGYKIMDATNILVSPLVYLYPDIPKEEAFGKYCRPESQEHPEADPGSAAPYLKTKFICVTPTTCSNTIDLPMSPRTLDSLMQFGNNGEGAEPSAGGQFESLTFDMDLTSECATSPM
Method in brief: (§2)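 STAT3 DNA-binding was measured by EMSA using nuclear extracts of equal total protein from v-Src-transformed fibroblasts containing activated STAT3. Extracts were preincubated for 30 min with 0–100 μM compound, then incubated with radiolabeled hSIE probe.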

[2] = target: Signal transducer and activator of transcription 3 (Mus musculus) (UniProt P42227); experiment: as §1; method in brief: as §2
Sequence of Signal transducer and activator of transcription 3 (Mus musculus) (P42227 whole entry): as above

[3] = Solubility of the compound in simulated intestinal fluid at pH 6.8; type: physicochemical
Method in brief: (§3)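 Aqueous solubility was determined in pH 7.4 PBS and in pH 6.8 buffered simulated intestinal fluid, reported in μg/mL.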

[4] = Half life in mouse liver microsomes; type: ADME, microsome
[5] = Half life in human liver microsomes; type: ADME, microsome
[6] = Solubility of the compound in PBS at pH 7.4; type: physicochemical; method in brief: as §3

| inhibition [2] | Structure (SMILES) | also measured |
| --- | --- | --- |
| – | CN(CC(=O)N(Cc1ccc(C2CCCCC2)cc1)c1ccc(C(=O)O)c(O)c1)S(=O)(=O)c1cc(F)cc(F)c1F | IC50 [1]: > 26 µM |
| inactive | Cc1cc(C(=O)O)cc(C)c1N(Cc1ccc(C2CCCCC2)cc1)C(=O)CN(C)S(=O)(=O)c1c(F)c(F)c(F)c(F)c1F | – |
| – | C[C@H](C(=O)N(Cc1ccc(C2CCCCC2)cc1)c1ccc(C(=O)[O-])c(O)c1)N(C)S(=O)(=O)c1c(F)c(F)c(F)c(F)c1F.[Na+] | solubility [3]: 127 µg/mL |
| Active | C[C@H](O)[C@H](C(=O)N(Cc1ccc(C2CCCCC2)cc1)c1ccc(C(=O)O)c(O)c1)N(C)S(=O)(=O)c1c(F)c(F)c(F)c(F)c1F | – |
| inactive | O=C(O)c1ccc(N(Cc2ccc(C3CCCCC3)cc2)C(=O)[C@H]2CCCN2C(=O)c2c(F)c(F)c(F)c(F)c2F)cc1O | – |
| inactive | O=C(O)c1ccc(N(Cc2ccc(C3CCCCC3)cc2)C(=O)[C@H]2CCCN2S(=O)(=O)c2cc(F)cc(F)c2F)cc1O | – |
| inactive | CN(CC(=O)N(Cc1ccc(C2CCCCC2)cc1)c1ccc(C(=O)O)c(O)c1)Cc1c(F)c(F)c(F)c(F)c1F | – |
| inactive | C[C@H](C(=O)N(Cc1ccc(C2CCCCC2)cc1)c1ccc2cn[nH]c2c1)N(C)S(=O)(=O)c1c(F)c(F)c(F)c(F)c1F | – |
| – | CN(CC(=O)N(Cc1ccc(C2CCCCC2)cc1)c1ccc(C(=O)O)c(O)c1)S(=O)(=O)c1c(F)cc(F)cc1F | IC50 [1]: > 26 µM |
| – | CN(CC(=O)N(Cc1ccc(C2CCCCC2)cc1)c1ccc(C(=O)NO)cc1)S(=O)(=O)c1c(F)c(F)c(F)c(F)c1F | solubility [3]: 74 µg/mL (≈ 118 µM); half-life [4]: ≥ 17 min; half-life [5]: ≥ 17 min; solubility [6]: 0.3 µg/mL (≈ 0.48 µM) |
| Active | CN([C@H](CO)C(=O)N(Cc1ccc(C2CCCCC2)cc1)c1ccc(C(=O)NO)cc1)S(=O)(=O)c1c(F)c(F)c(F)c(F)c1F | – |
| inactive | CN(CC(=O)N(Cc1ccc(C2CCOCC2)cc1)c1ccc(C(=O)O)cc1)S(=O)(=O)c1c(F)c(F)c(F)c(F)c1F | – |
| – | CN(CC(=O)N(Cc1ccc(C2CCCCC2)cc1)c1ccc(C(=O)O)c(O)c1)S(=O)(=O)c1cc(C(F)(F)F)cc(C(F)(F)F)c1 | IC50 [1]: > 26 µM |
| inactive | C[C@H](C(=O)N(Cc1ccc(C2CCCCC2)cc1)c1ccc2c(c1)CNC2=O)N(C)S(=O)(=O)c1c(F)c(F)c(F)c(F)c1F | – |
| inactive | C[C@H](C(=O)N(Cc1ccc(C2CCOCC2)cc1)c1ccc(C(=O)[O-])c(O)c1)N(C)S(=O)(=O)c1c(F)c(F)c(F)c(F)c1F.[Na+] | – |
| inactive | CN(CC(=O)N(Cc1ccc(C2CCC(F)(F)CC2)cc1)c1ccc(C(=O)O)c(O)c1)S(=O)(=O)c1c(F)c(F)c(F)c(F)c1F | – |
| inactive | Cc1cc(N(Cc2ccc(C3CCCCC3)cc2)C(=O)CN(C)S(=O)(=O)c2c(F)c(F)c(F)c(F)c2F)ccc1C(=O)O | – |
| inactive | CN(CC(=O)N(Cc1ccc(C2CCOCC2)cc1)c1ccc(C(=O)NO)c(O)c1)S(=O)(=O)c1c(F)c(F)c(F)c(F)c1F | – |
| – | O=C(NO)c1ccc(N(Cc2ccc(C3CCCCC3)cc2)C(=O)[C@H]2CCCN2S(=O)(=O)c2c(F)c(F)c(F)c(F)c2F)cc1O | IC50 [1]: 5.5 µM |
